Assay results from ChEMBL document CHEMBL1142492 (J Med Chem, 2008).

How the values were obtained:
[1] = biological target: Proto-oncogene tyrosine-protein kinase ROS (Homo sapiens) (UniProt P08922); assay: Inhibition of ROS1 at 3 uM
[2] = biological target: Tyrosine-protein kinase receptor Tie-1 (Homo sapiens) (UniProt P35590); assay: Inhibition of TIE1 at 3 uM
[3] = biological target: Activated CDC42 kinase 1 (Homo sapiens) (UniProt Q07912); assay: Inhibition of TNK2 at 3 uM
[4] = biological target: Epidermal growth factor receptor (Homo sapiens) (UniProt P04626+P00533+Q15303+P21860); assay: Inhibition of EGFR L747-T751del,Sins mutant at 3 uM; type: protein assay
[5] = biological target: Tyrosine-protein kinase Lck (Homo sapiens) (UniProt P06239); assay: Inhibition of LCK at 3 uM
[6] = biological target: Tyrosine-protein kinase Fyn (Homo sapiens) (UniProt P06241); assay: Inhibition of FYN at 3 uM
Tyrosine-protein kinase Fyn (Homo sapiens), sequence (P06241 2-537 limits assumed): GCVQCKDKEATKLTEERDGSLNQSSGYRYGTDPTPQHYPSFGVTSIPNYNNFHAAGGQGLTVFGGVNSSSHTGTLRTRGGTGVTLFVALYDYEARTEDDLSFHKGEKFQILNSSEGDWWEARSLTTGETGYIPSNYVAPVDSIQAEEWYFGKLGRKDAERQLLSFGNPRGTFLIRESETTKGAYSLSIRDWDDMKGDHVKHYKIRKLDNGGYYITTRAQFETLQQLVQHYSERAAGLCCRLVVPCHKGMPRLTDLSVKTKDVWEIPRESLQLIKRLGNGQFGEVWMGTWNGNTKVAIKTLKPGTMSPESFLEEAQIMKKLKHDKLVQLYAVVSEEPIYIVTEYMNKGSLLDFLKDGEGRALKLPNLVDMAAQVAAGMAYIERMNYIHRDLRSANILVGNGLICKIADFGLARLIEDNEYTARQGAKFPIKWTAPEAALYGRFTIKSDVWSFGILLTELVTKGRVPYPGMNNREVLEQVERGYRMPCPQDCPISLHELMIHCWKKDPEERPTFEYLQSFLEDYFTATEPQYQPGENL
Method in brief: (§1)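 Single-concentration kinase panel scoring: each value is the percentage of enzyme activity remaining relative to a DMSO-only control. An activity statistically indistinct from DMSO control was scored "no hit".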

[7] = biological target: MAP/microtubule affinity-regulating kinase 4 (Homo sapiens) (UniProt Q96L34); assay: Inhibition of MARK4 at 3 uM
[8] = biological target: Dual specificity mitogen-activated protein kinase kinase 1 (Homo sapiens) (UniProt Q02750); assay: Inhibition of MEK1 at 3 uM
[9] = biological target: Dual specificity mitogen-activated protein kinase kinase 3 (Homo sapiens) (UniProt P46734); assay: Inhibition of MEK3 at 3 uM
Dual specificity mitogen-activated protein kinase kinase 3 (Homo sapiens), sequence (P46734 whole entry): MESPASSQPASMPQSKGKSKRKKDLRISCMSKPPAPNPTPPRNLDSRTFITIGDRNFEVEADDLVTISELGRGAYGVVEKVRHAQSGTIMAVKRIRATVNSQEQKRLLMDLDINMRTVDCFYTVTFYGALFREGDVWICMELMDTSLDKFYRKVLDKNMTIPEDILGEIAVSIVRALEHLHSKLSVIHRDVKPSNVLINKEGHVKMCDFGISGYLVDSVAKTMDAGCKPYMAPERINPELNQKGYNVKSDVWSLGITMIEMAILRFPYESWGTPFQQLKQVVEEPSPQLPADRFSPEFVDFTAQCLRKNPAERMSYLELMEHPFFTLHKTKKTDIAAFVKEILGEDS

[10] = biological target: Tyrosine-protein kinase Mer (Homo sapiens) (UniProt Q12866); assay: Inhibition of MERTK at 3 uM
[11] = biological target: Mitogen-activated protein kinase kinase kinase 11 (Homo sapiens) (UniProt Q16584); assay: Inhibition of MLK3 at 3 uM
[12] = biological target: Tyrosine-protein kinase ITK/TSK (Homo sapiens) (UniProt Q08881); assay: Inhibition of ITK at 3 uM
[13] = biological target: Serine/threonine-protein kinase 38-like (Homo sapiens) (UniProt Q9Y2H1); assay: Inhibition of NDR2 at 3 uM
Serine/threonine-protein kinase 38-like (Homo sapiens), sequence (Q9Y2H1 2-464 limits assumed): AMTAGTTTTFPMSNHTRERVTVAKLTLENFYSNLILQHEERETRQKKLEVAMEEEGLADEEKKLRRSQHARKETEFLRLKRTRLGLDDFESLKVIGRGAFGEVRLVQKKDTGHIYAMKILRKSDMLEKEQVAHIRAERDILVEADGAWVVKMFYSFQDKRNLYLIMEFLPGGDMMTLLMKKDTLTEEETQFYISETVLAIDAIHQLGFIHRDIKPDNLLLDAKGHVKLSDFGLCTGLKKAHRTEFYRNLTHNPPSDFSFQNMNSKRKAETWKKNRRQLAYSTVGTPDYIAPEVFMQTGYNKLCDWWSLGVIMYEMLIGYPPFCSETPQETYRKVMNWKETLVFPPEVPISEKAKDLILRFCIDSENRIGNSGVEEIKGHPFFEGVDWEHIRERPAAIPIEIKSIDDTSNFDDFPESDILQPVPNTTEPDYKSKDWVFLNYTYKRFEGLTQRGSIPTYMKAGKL

[14] = biological target: Serine/threonine-protein kinase Nek1 (Homo sapiens) (UniProt Q96PY6); assay: Inhibition of NEK1 at 3 uM
[15] = biological target: Serine/threonine-protein kinase NLK (Homo sapiens) (UniProt Q9UBE8); assay: Inhibition of NLK at 3 uM
[16] = biological target: Mitogen-activated protein kinase 14 (Homo sapiens) (UniProt Q16539); assay: Inhibition of p38-alpha at 3 uM
Mitogen-activated protein kinase 14 (Homo sapiens), sequence (Q16539 whole entry): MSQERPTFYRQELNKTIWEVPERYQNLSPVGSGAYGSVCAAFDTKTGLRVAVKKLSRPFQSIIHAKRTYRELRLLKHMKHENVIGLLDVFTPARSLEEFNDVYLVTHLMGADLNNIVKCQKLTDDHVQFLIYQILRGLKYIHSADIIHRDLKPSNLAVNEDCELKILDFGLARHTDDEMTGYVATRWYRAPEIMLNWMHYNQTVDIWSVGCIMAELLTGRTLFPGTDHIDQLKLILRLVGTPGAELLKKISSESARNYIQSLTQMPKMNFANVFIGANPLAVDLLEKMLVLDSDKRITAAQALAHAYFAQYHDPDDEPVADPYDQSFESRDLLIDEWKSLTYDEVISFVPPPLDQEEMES

[17] = biological target: Mitogen-activated protein kinase 12 (Homo sapiens) (UniProt P53778); assay: Inhibition of p38-gamma at 3 uM
[18] = biological target: Serine/threonine-protein kinase PAK 3 (Homo sapiens) (UniProt O75914); assay: Inhibition of PAK3 at 3 uM
[19] = biological target: Serine/threonine-protein kinase PAK 4 (Homo sapiens) (UniProt O96013); assay: Inhibition of PAK4 at 3 uM
[20] = biological target: Protein kinase C delta type (Homo sapiens) (UniProt Q05655); assay: Inhibition of PRKCD at 3 uM
[21] = biological target: Phosphorylase b kinase gamma catalytic chain, skeletal muscle/heart isoform (Homo sapiens) (UniProt Q16816); assay: Inhibition of PHKG1 at 3 uM
[22] = biological target: Serine/threonine-protein kinase TNNI3K (Homo sapiens) (UniProt Q59H18); assay: Inhibition of TNNI3K at 3 uM
CYP3A4 = CYP3A4 (Homo sapiens, UniProt P08684); assay: Inhibition of human CYP3A4 at 10 uM; type: ADME
CYP2D6 = CYP2D6 (Homo sapiens, UniProt P10635); assay: Inhibition of human CYP2D6 at 10 uM; type: ADME
[23] = biological target: T1, RAC-alpha serine/threonine-protein kinase (Homo sapiens, UniProt P31749); assay: Inhibition of AKT1 after 55 mins
T1 sequence (P31749 whole entry): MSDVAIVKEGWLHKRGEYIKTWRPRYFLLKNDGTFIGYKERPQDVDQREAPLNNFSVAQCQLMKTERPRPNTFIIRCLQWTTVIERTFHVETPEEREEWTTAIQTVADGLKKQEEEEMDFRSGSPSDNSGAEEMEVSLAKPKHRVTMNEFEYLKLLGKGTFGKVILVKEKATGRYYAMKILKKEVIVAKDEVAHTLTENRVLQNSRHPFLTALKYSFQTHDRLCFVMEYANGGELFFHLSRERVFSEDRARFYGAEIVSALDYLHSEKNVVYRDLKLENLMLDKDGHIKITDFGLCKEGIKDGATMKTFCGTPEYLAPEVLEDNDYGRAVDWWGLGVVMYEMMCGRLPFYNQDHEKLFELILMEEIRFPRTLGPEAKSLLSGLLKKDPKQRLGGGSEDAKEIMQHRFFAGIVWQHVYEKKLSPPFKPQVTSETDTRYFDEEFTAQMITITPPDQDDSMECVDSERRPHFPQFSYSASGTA

[24] = biological target: D(2) dopamine receptor (Homo sapiens) (UniProt P14416); assay: Inhibition of human dopamine D2S receptor at 3 uM
Method in brief: (§2)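 Counter-screen binding/enzyme panel at single 3 μM, n=2; results as percent inhibition. Species per target as listed (rat NMDA, GABAA sites; human receptors, transporters; rabbit ACE).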

[25] = biological target: Muscarinic acetylcholine receptor M1 (Homo sapiens) (UniProt P11229); assay: Inhibition of human muscarinic M1 receptor at 3 uM; method in brief: as §2
[26] = biological target: Acetylcholine receptor subunit alpha (Homo sapiens) (UniProt P02708); assay: Displacement of bungarotoxin from human nAChR alpha1 receptor at 3 uM
Method in brief: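 Counter-screen of human nicotinic α1 receptor binding, assayed by bungarotoxin displacement.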

[27] = tested on: Tyrosine-protein kinase ABL1 (Homo sapiens), P00519 [F317I]; assay: Inhibition of ABL1 F317I mutant at 3 uM
[28] = tested on: Tyrosine-protein kinase ABL1 (Homo sapiens), P00519 [Q252H]; assay: Inhibition of ABL1 Q252H mutant at 3 uM
[29] = biological target: Tyrosine-protein kinase ABL2 (Homo sapiens) (UniProt P42684); assay: Inhibition of ABL2 at 3 uM
[30] = biological target: T1, RAC-alpha serine/threonine-protein kinase; assay: Inhibition of AKT1 at 3 uM
[31] = biological target: BMP-2-inducible protein kinase (Homo sapiens) (UniProt Q9NSY1); assay: Inhibition of BIKE at 3 uM
[32] = biological target: Bone morphogenetic protein receptor type-1A (Homo sapiens) (UniProt P36894); assay: Inhibition of BMPR1A at 3 uM
Bone morphogenetic protein receptor type-1A (Homo sapiens), sequence (P36894 whole entry): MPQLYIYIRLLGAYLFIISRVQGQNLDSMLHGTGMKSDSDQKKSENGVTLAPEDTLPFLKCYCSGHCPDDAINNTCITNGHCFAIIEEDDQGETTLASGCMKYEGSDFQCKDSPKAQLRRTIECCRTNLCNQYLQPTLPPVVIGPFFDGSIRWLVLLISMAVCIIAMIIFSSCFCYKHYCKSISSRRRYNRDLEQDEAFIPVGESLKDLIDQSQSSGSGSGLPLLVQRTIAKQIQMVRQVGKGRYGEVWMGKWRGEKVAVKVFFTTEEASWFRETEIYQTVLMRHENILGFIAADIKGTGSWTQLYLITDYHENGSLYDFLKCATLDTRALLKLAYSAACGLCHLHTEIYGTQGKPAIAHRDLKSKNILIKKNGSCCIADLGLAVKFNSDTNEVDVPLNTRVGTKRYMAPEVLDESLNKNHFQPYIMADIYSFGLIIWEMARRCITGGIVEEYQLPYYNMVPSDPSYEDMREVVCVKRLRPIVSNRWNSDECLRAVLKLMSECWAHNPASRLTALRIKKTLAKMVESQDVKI

[33] = biological target: Serine/threonine-protein kinase Chk1 (Homo sapiens) (UniProt O14757); assay: Inhibition of CHEK1 at 3 uM
[34] = biological target: Serine/threonine-protein kinase Chk2 (Homo sapiens) (UniProt O96017); assay: Inhibition of CHEK2 at 3 uM
[35] = biological target: Sodium-dependent noradrenaline transporter (Homo sapiens) (UniProt P23975); assay: Inhibition of human NET at 3 uM; method in brief: as §2
[36] = biological target: Casein kinase I isoform delta (Homo sapiens) (UniProt P48730); assay: Inhibition of CSNK1D at 3 uM
[37] = biological target: Casein kinase II subunit alpha' (Homo sapiens) (UniProt P19784); assay: Inhibition of CSNK2A2 at 3 uM
[38] = biological target: Discoidin domain-containing receptor 2 (Homo sapiens) (UniProt Q16832); assay: Inhibition of DDR2 at 3 uM
[39] = biological target: Calcium/calmodulin-dependent protein kinase type IV (Homo sapiens) (UniProt Q16566); assay: Inhibition of CAMK4 at 3 uM
[40] = biological target: Mitogen-activated protein kinase 7 (Homo sapiens) (UniProt Q13164); assay: Inhibition of ERK5 at 3 uM; method in brief: as §1
Rattus norvegicus [41] = species on record: Rattus norvegicus; conditions: 3 uM
Rattus norvegicus [42] = species on record: Rattus norvegicus; conditions: 3 uM; remark: listed apart in the source
Mus musculus = species on record: Mus musculus; conditions: 3 uM
Rattus norvegicus [43] = species on record: Rattus norvegicus; conditions: 3 uM; remark: listed apart in the source
Rattus norvegicus [44] = species on record: Rattus norvegicus; conditions: 3 uM; remark: listed apart in the source

Tyrosine-protein kinase receptor Tie-1 (Homo sapiens), sequence (P35590 whole entry): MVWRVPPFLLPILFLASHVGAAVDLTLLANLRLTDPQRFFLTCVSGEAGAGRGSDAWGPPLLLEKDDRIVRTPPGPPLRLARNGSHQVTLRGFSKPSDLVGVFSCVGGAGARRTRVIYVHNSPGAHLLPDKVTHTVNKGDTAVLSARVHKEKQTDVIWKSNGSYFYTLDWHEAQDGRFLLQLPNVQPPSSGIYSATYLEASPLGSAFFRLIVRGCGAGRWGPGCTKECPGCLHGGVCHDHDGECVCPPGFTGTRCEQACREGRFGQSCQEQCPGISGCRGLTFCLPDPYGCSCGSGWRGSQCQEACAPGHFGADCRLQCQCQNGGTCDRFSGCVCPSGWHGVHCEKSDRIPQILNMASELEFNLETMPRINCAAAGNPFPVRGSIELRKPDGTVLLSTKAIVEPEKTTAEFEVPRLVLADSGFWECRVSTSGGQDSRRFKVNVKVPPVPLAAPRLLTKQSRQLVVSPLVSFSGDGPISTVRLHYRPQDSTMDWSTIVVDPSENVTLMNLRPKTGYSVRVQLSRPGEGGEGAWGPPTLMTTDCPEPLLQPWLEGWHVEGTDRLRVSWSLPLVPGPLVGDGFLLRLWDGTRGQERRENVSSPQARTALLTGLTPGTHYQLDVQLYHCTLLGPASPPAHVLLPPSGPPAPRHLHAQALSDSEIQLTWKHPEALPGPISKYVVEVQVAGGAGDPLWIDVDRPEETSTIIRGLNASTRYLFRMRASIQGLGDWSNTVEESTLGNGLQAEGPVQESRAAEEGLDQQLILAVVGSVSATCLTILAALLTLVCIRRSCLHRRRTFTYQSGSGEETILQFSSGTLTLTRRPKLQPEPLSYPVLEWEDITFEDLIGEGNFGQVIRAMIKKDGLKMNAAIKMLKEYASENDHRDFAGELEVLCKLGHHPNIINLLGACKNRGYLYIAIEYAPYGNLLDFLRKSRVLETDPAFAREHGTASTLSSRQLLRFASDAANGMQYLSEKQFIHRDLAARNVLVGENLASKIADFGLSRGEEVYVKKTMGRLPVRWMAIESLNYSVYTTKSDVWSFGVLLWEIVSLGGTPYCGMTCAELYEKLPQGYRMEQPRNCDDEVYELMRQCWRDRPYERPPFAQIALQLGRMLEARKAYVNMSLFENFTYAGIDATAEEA
Activated CDC42 kinase 1 (Homo sapiens), sequence (Q07912 whole entry, looked up): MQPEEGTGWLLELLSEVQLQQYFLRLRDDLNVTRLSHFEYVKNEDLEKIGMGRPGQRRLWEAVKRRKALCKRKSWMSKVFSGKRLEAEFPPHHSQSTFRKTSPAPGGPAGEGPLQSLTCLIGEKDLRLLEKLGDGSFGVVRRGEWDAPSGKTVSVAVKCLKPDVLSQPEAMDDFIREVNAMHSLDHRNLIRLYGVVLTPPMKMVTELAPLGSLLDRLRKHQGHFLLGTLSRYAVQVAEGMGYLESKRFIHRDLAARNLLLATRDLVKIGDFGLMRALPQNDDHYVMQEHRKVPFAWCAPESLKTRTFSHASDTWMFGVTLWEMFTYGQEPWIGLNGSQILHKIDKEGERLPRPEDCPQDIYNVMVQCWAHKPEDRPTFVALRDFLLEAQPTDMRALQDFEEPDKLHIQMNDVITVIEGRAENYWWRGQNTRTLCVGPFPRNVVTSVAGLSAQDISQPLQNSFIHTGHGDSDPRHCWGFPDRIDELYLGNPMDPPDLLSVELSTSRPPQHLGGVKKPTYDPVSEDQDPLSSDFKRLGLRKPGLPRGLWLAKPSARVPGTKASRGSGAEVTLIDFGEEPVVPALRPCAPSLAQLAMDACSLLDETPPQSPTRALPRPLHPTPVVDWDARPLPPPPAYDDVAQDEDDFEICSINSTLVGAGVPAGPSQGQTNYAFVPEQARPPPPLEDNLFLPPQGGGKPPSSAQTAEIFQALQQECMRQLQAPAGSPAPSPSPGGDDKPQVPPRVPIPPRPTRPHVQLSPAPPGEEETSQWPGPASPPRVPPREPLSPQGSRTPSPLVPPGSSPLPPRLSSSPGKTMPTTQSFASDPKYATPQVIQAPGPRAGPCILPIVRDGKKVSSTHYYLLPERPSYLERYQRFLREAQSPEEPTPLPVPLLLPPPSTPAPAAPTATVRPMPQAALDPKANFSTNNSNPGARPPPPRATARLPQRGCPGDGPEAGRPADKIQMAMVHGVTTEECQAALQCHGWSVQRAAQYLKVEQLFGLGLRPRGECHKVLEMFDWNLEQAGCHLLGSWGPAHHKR

CN(C)CCOc1cc(-c2cn[nH]c2)ccc1NC(=O)C1COc2ccccc2O1 (configuration not stated) [SR-3677]
inhibition [1]: < 10% | inhibition [2]: < 10% | inhibition [3]: < 10% | inhibition [4]: < 10% | inhibition [5]: < 10% | inhibition [6]: < 10% | inhibition [7]: < 10% | inhibition [8]: < 10% | inhibition [9]: < 10% | inhibition [10]: < 10% | inhibition [11]: < 10% | inhibition [12]: < 10% | inhibition [13]: < 10% | inhibition [14]: < 10% | inhibition [15]: < 10% | inhibition [16]: < 10% | inhibition [17]: < 10% | inhibition [18]: < 10% | inhibition [19]: < 10% | inhibition [20]: < 10% | inhibition [21]: < 10% | inhibition [22]: < 10% | inhibition at 10 µM (CYP3A4): 0% | inhibition at 10 µM (CYP2D6): 75% | IC50 [23]: 7.49 µM | inhibition [24]: 6% | inhibition [25]: 6% | inhibition [26]: 7% | inhibition [27]: < 10% | inhibition [28]: < 10% | inhibition [29]: < 10% | inhibition [30]: < 10% | inhibition [31]: < 10% | inhibition [32]: < 10% | inhibition [33]: < 10% | inhibition [34]: < 10% | inhibition [35]: 16% | inhibition [36]: < 10% | inhibition [37]: < 10% | inhibition [38]: < 10% | inhibition [39]: < 10% | inhibition [40]: < 10% | inhibition (Rattus norvegicus [41]): 24% | inhibition (Rattus norvegicus [42]): -6% | inhibition (Mus musculus): -2% | inhibition (Rattus norvegicus [43]): -1% | inhibition (Rattus norvegicus [44]): 17%
